# Tested on: U2OS
# Test: Multiplex assay against U2OS
# Format: toxicity, cell-based
# Details: human
# In short: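 Tubulin, mitochondrial-mass and membrane-permeability phenotypes are per cents of healthy-nucleus cells. Cells were gated by CellPathfinder machine learning into Hoechst high-intensity objects or normal cells, normal cells into healthy, pyknosed or fragmented nuclei, and pyknosed cells into mitotic or apoptotic. Before that, live cells stained at seeding with Hoechst33342, BioTracker Green Microtubule Cytoskeleton Dye, MitoTracker Red and Annexin V Alexa Fluor 680 were imaged on a CQ1 microscope at 37°C and 5% CO2 after compound addition.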
# [1] = 12 h, 1 µM, compound concentration 1 uM, replicate 1
# [2] = 12 h, 1 µM, compound concentration 1 uM, replicate 2
# [3] = 12 h, 10 µM, compound concentration 10 uM, replicate 1
# [4] = 12 h, 10 µM, compound concentration 10 uM, replicate 2
# [5] = 24 h, 1 µM, compound concentration 1 uM, replicate 1
# [6] = 24 h, 1 µM, compound concentration 1 uM, replicate 2
# [7] = 24 h, 10 µM, compound concentration 10 uM, replicate 1
# [8] = 24 h, 10 µM, compound concentration 10 uM, replicate 2
# [9] = 48 h, 1 µM, compound concentration 1 uM, replicate 1
# [10] = 48 h, 1 µM, compound concentration 1 uM, replicate 2
# [11] = 48 h, 10 µM, compound concentration 10 uM, replicate 1
# [12] = 48 h, 10 µM, compound concentration 10 uM, replicate 2
structure (smiles),measurement,setting,value
CC(C)(C)c1cc(NC(=O)Nc2ccc(-c3cn4c(n3)sc3cc(OCCN5CCOCC5)ccc34)cc2)no1 [QUIZARTINIB],Population Apoptotic (%),[1],48%
same,Population Fragmented Nuclei (%),[1],24%
same,Population Healthy Nuclei (%),[1],61%
same,Population Hoechst High Intensity Objects (%),[1],6%
same,Population Membrane Permeable-Phenotype (%),[1],13%
same,Population Mitochondria Different-Phenotype (%),[1],4%
same,Population Mitotic Cells (%),[1],51%
same,Population Normal (%),[1],93%
same,Population Pyknosed Nuclei (%),[1],14%
same,Population Tubulin-Different-Phenotype (%),[1],8%
same,Total Cell Count,[1],213
same,Population Apoptotic (%),[2],78%
same,Population Fragmented Nuclei (%),[2],17%
same,Population Healthy Nuclei (%),[2],70%
same,Population Hoechst High Intensity Objects (%),[2],1%
same,Population Membrane Permeable-Phenotype (%),[2],6%
same,Population Mitochondria Different-Phenotype (%),[2],6%
same,Population Mitotic Cells (%),[2],21%
same,Population Normal (%),[2],98%
same,Population Pyknosed Nuclei (%),[2],11%
same,Population Tubulin-Different-Phenotype (%),[2],4%
same,Total Cell Count,[2],119
same,Population Apoptotic (%),[3],58%
same,Population Fragmented Nuclei (%),[3],30%
same,Population Healthy Nuclei (%),[3],47%
same,Population Hoechst High Intensity Objects (%),[3],13%
same,Population Membrane Permeable-Phenotype (%),[3],85%
same,Population Mitochondria Different-Phenotype (%),[3],26%
same,Population Mitotic Cells (%),[3],41%
same,Population Normal (%),[3],86%
same,Population Pyknosed Nuclei (%),[3],21%
same,Population Tubulin-Different-Phenotype (%),[3],76%
same,Total Cell Count,[3],197
same,Population Apoptotic (%),[4],23%
same,Population Fragmented Nuclei (%),[4],11%
same,Population Healthy Nuclei (%),[4],65%
same,Population Hoechst High Intensity Objects (%),[4],6%
same,Population Membrane Permeable-Phenotype (%),[4],62%
same,Population Mitochondria Different-Phenotype (%),[4],33%
same,Population Mitotic Cells (%),[4],76%
same,Population Normal (%),[4],94%
same,Population Pyknosed Nuclei (%),[4],22%
same,Population Tubulin-Different-Phenotype (%),[4],54%
same,Total Cell Count,[4],100
same,Population Apoptotic (%),[5],57%
same,Population Fragmented Nuclei (%),[5],25%
same,Population Healthy Nuclei (%),[5],56%
same,Population Hoechst High Intensity Objects (%),[5],2%
same,Population Membrane Permeable-Phenotype (%),[5],15%
same,Population Mitochondria Different-Phenotype (%),[5],8%
same,Population Mitotic Cells (%),[5],42%
same,Population Normal (%),[5],97%
same,Population Pyknosed Nuclei (%),[5],17%
same,Population Tubulin-Different-Phenotype (%),[5],7%
same,Total Cell Count,[5],234
same,Population Apoptotic (%),[6],62%
same,Population Fragmented Nuclei (%),[6],15%
same,Population Healthy Nuclei (%),[6],72%
same,Population Hoechst High Intensity Objects (%),[6],0%
same,Population Membrane Permeable-Phenotype (%),[6],9%
same,Population Mitochondria Different-Phenotype (%),[6],4%
same,Population Mitotic Cells (%),[6],37%
same,Population Normal (%),[6],99%
same,Population Pyknosed Nuclei (%),[6],12%
same,Population Tubulin-Different-Phenotype (%),[6],5%
same,Total Cell Count,[6],134
same,Population Apoptotic (%),[7],63%
same,Population Fragmented Nuclei (%),[7],34%
same,Population Healthy Nuclei (%),[7],34%
same,Population Hoechst High Intensity Objects (%),[7],11%
same,Population Membrane Permeable-Phenotype (%),[7],55%
same,Population Mitochondria Different-Phenotype (%),[7],38%
same,Population Mitotic Cells (%),[7],36%
same,Population Normal (%),[7],88%
same,Population Pyknosed Nuclei (%),[7],30%
same,Population Tubulin-Different-Phenotype (%),[7],45%
same,Total Cell Count,[7],195
same,Population Apoptotic (%),[8],51%
same,Population Fragmented Nuclei (%),[8],10%
same,Population Healthy Nuclei (%),[8],58%
same,Population Hoechst High Intensity Objects (%),[8],2%
same,Population Membrane Permeable-Phenotype (%),[8],40%
same,Population Mitochondria Different-Phenotype (%),[8],32%
same,Population Mitotic Cells (%),[8],48%
same,Population Normal (%),[8],97%
same,Population Tubulin-Different-Phenotype (%),[8],30%
same,Total Cell Count,[8],96
same,Population Apoptotic (%),[9],60%
same,Population Fragmented Nuclei (%),[9],21%
same,Population Healthy Nuclei (%),[9],61%
same,Population Hoechst High Intensity Objects (%),[9],3%
same,Population Membrane Permeable-Phenotype (%),[9],7%
same,Population Mitochondria Different-Phenotype (%),[9],2%
same,Population Mitotic Cells (%),[9],39%
same,Population Normal (%),[9],96%
same,Population Pyknosed Nuclei (%),[9],16%
same,Population Tubulin-Different-Phenotype (%),[9],3%
same,Total Cell Count,[9],297
same,Population Apoptotic (%),[10],73%
same,Population Fragmented Nuclei (%),[10],16%
same,Population Healthy Nuclei (%),[10],72%
same,Population Hoechst High Intensity Objects (%),[10],2%
same,Population Membrane Permeable-Phenotype (%),[10],9%
same,Population Mitochondria Different-Phenotype (%),[10],7%
same,Population Mitotic Cells (%),[10],26%
same,Population Normal (%),[10],97%
same,Population Pyknosed Nuclei (%),[10],10%
same,Population Tubulin-Different-Phenotype (%),[10],6%
same,Total Cell Count,[10],180
same,Population Apoptotic (%),[11],72%
same,Population Fragmented Nuclei (%),[11],33%
same,Population Healthy Nuclei (%),[11],25%
same,Population Hoechst High Intensity Objects (%),[11],9%
same,Population Membrane Permeable-Phenotype (%),[11],41%
same,Population Mitochondria Different-Phenotype (%),[11],33%
same,Population Mitotic Cells (%),[11],27%
same,Population Normal (%),[11],90%
same,Population Pyknosed Nuclei (%),[11],40%
same,Population Tubulin-Different-Phenotype (%),[11],33%
same,Total Cell Count,[11],219
same,Population Apoptotic (%),[12],56%
same,Population Fragmented Nuclei (%),[12],19%
same,Population Healthy Nuclei (%),[12],48%
same,Population Hoechst High Intensity Objects (%),[12],5%
same,Population Membrane Permeable-Phenotype (%),[12],35%
same,Population Mitotic Cells (%),[12],43%
same,Population Normal (%),[12],94%
same,Population Pyknosed Nuclei (%),[12],32%
same,Population Tubulin-Different-Phenotype (%),[12],28%
same,Total Cell Count,[12],98
